From ChEMBL document CHEMBL1124258, “(Imidazo[1,2-a]pyrimidin-2-yl)phenylmethanones and related compounds as potential nonsedative anxiolytics” (J Med Chem, 1988)

Columns and labels:
[1] = target: GABA-A receptor; anion channel; test: Inhibition of 0.6 nM [3H]flunitrazepam binding to GABA-A central benzodiazepine receptor of rat forebrain membrane
Outline: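 Rat forebrain membranes with [3H]flunitrazepam at 0.6 nM, modified Squires–Braestrup method. IC50 (nM) read from displacement curves of at least four concentrations, each in triplicate.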

Rattus norvegicus [2] = organism: Rattus norvegicus; test: Minimum Effective Dose (MED) was measured using Food-Conflict test in rats; format: functional; conditions: read-out: MED
Outline: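 Male Lister rats on alternating schedule: five 4-min FI30 unpunished and 3-min FR5 punished components (food-motivated). Oral dosing, first at 50 mg/kg in four rats, then at decreasing doses if active until the minimum effective dose was reached.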

Rattus norvegicus [3] = organism: Rattus norvegicus; test: Minimum Effective Dose(MED was measured by using Licking-Conflict test in rats; format: functional; conditions: read-out: MED
Outline: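 Rats trained to stable suppression of drinking at tone onset. Each session had 1 min unpunished drinking, then a tone lasting through a 3-min punished period.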

Mus musculus [4] = organism: Mus musculus; test: Muscle relaxation in mice by using Pull-Up test; format: functional
Mus musculus [5] = organism: Mus musculus; test: Sedative/muscle relaxant effect in mice by using Rotating-Drum test; format: functional
Outline: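 Male CD-1 mice were placed on a rotating drum (3 cm diameter, 16 rev/min) 1 h after dosing. Mean time on the drum for groups of 10 was expressed as a percentage of the control group mean.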

Mus musculus [6] = test: Anticonvulsant activity in CD-1 mice with 120 mg/kg of leptazol; format: functional
Outline: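 Male CD-1 mice challenged with leptazol at 120 mg/kg, following Everett and Richards. ED50 (mg/kg po) with 95% confidence limits by Litchfield–Wilcoxon where the doses allowed.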

Row | Compound | IC50 [1] [nM] | minimal effective dose (Rattus norvegicus [2]) [mg/kg] | minimal effective dose (Rattus norvegicus [3]) [mg/kg] | ED50 (Mus musculus [4]) [mg/kg] | ED50 (Mus musculus [5]) [mg/kg] | ED50 (Mus musculus [6]) [mg/kg]
1 | O=C(O)c1cn2c(n1)sc1ccccc12 | > 10 | – | – | – | – | –
2 | COc1cc(C)n2cc(C(=O)c3ccccc3)nc2n1 | 800 | 5 | – | – | – | –
3 | CCc1ccc2c(c1)c(OC)c(C)c1nc(C(=O)c3ccccc3)cn12 | 7 | 2 | – | – | – | –
4 | COc1ccc(C(=O)c2cn3c(cc(OC)c4ccccc43)n2)cc1 | 37 | > 50 | – | – | – | –
5 | CSc1cc(C)n2cc(C(=O)c3ccccc3)nc2n1 | 190 | 5 | – | – | – | –
6 | CCOc1nc2nc(C(=O)c3ccccc3)cn2c2c1CCCC2 | 2000 | > 50 | – | – | – | –
7 | CCc1c(OC)nc2nc(C(=O)c3ccccc3)cn2c1CC | 107 | 2 | – | – | – | –
8 | COc1nc2nc(C(=O)c3ccccc3)cn2c2c1CCCCC2 | 125 | 10 | – | – | – | –
9 | CCc1cc(OC)nc2nc(C(=O)c3ccccc3)cn12 | 295 | 2 | – | – | – | –
10 | O=C(OCc1ccccc1)c1cn2c(n1)sc1ccccc12 | 50 | – | – | – | – | –
11 | COc1cc2nc(C(=O)c3ccccc3)cn2c2cc(C)c(C)cc12 | 100 | 5 | – | – | – | –
12 | CC(C)OC(=O)c1cn2c(n1)sc1ccccc12 | 160 | – | – | – | – | –
13 | CSc1nc2nc(C(=O)c3ccccc3)cn2c2c1CCCC2 | 9 | 10 | – | – | – | –
14 | CCc1cn2cc(C(=O)c3ccccc3)nc2nc1OC | 1500 | 5 | – | – | – | –
15 | CCc1c(OC)nc2nc(C(=O)c3ccccc3)cn2c1C [DIVAPLON] | 56 | 2 | 2 | 200 | 200 | 21
16 | CCOC(=O)Cc1cn2c(n1)sc1ccccc12 | > 10 | – | – | – | – | –
17 | CCc1ccc2c(c1)c(OC)cc1nc(C(=O)c3ccccc3)cn12 | 14 | 5 | 2 | 640 | 22.5 | 3.2
18 | CCOc1nc2nc(C(=O)c3ccccc3)cn2c2c1CCC2 | > 10000 | 50 | – | – | – | –
19 | COc1nc2nc(C(=O)c3ccccc3)cn2c2c1CCC(C)C2 (stereo not given) | 135 | 10 | – | – | – | –
20 | CCOC(=O)c1cn2c(n1)sc1ccccc12 | 120 | – | – | – | – | –
21 | C=CCc1c(OC)nc2nc(C(=O)c3ccccc3)cn2c1CC | 42 | 10 | – | – | – | –
22 | CCc1ccc2c(c1)c(OC)cc1nc(C(=O)c3ccccn3)cn12 | 9 | 5 | – | – | – | –
23 | CCC(=O)c1cn2c(cc(OC)c3cc(CC)ccc32)n1 | 135 | 10 | – | – | – | –

Row | Compound | IC50 [1] [nM] | minimal effective dose (Rattus norvegicus [2]) [mg/kg] | minimal effective dose (Rattus norvegicus [3]) [mg/kg] | ED50 (Mus musculus [4]) [mg/kg] | ED50 (Mus musculus [5]) [mg/kg] | ED50 (Mus musculus [6]) [mg/kg]
24 | CCc1c(SC)nc2nc(C(=O)c3ccccc3)cn2c1C | 12 | 2 | 2 | 200 | 100 | 12.5
25 | COc1cc2nc(C(=O)c3ccccc3)cn2c2ccccc12 | 57 | 5 | – | – | – | –
26 | COc1nc2nc(C(=O)c3ccccc3)cn2c2c1CCC2 | 200 | 20 | – | – | – | –
27 | CCc1ccc2c(c1)c(OC)cc1nc(C(C)=O)cn12 | 1300 | 20 | – | – | – | –
28 | CSc1nc2nc(C(=O)c3ccccc3)cn2c2c1CSCC2 | 24 | 50 | – | – | – | –
29 | CSc1nc2nc(C(=O)c3ccccc3)cn2c2c1CCC(C)C2 (stereo not given) | 76 | 50 | – | – | – | –
30 | COc1cc2nc(C(=O)c3ccccc3)cn2c2ccc(C)cc12 | 21 | 5 | – | – | – | –
31 | COc1cc2nc(C(=O)c3ccc(C)cc3)cn2c2ccccc12 | 19 | > 50 | – | – | – | –
32 | CCc1ccc2c(c1)sc1nc(C(=O)c3ccccc3)cn12 | 740 | – | – | – | – | –
33 | COc1cc2nc(C(=O)c3ccccc3)cn2c2ccc(F)cc12 | 20 | 10 | – | – | – | –
34 | COC(=O)c1cn2c(n1)sc1ccccc12 | 60 | – | – | – | – | –
35 | CCCc1c(SC)nc2nc(C(=O)c3ccccc3)cn2c1CC | 47 | 10 | – | – | – | –
36 | CCCOC(=O)c1cn2c(n1)sc1ccccc12 | 470 | – | – | – | – | –
37 | CCCc1cc(OC)nc2nc(C(=O)c3ccccc3)cn12 | 535 | 1 | – | – | – | –
38 | CCCC(=O)c1cn2c(cc(OC)c3cc(CC)ccc32)n1 | 535 | 20 | – | – | – | –
39 | COc1nc2nc(C(=O)c3ccccc3)cn2c2c1CSCC2 | 185 | 20 | – | – | – | –
40 | O=C(c1ccccc1)c1cn2c(n1)sc1ccccc12 | 85 | – | – | – | – | –
41 | CCCCc1cc(OC)nc2nc(C(=O)c3ccccc3)cn12 | 340 | 10 | – | – | – | –
42 | CCCc1c(OC)nc2nc(C(=O)c3ccccc3)cn2c1CC | 34 | 10 | – | – | – | –
43 | CCCCc1c(OC)nc2nc(C(=O)c3ccccc3)cn2c1C | 42 | 2 | – | – | – | –
44 | COc1cc2nc(C(=O)c3ccc(Cl)cc3)cn2c2ccccc12 | 96 | > 50 | – | – | – | –
45 | CNC1=Nc2ccc(Cl)cc2C(c2ccccc2)=[N+]([O-])C1 [CHLORDIAZEPOXIDE] | – | 5 | 2 | 16 | 6.8 | 1.9
46 | CCCc1ccc2c(c1)c(OC)cc1nc(C(=O)c3ccccc3)cn12 | 16 | 2 | – | – | – | –

Row | Compound | IC50 [1] [nM] | minimal effective dose (Rattus norvegicus [2]) [mg/kg] | minimal effective dose (Rattus norvegicus [3]) [mg/kg] | ED50 (Mus musculus [4]) [mg/kg] | ED50 (Mus musculus [5]) [mg/kg] | ED50 (Mus musculus [6]) [mg/kg]
47 | COc1cc2nc(C(=O)c3ccccc3)cn2c2ccc(C(C)C)cc12 | 10 | 5 | – | – | – | –
48 | CCCCc1c(OC)nc2nc(C(=O)c3ccccc3)cn2c1CC | 34 | 10 | – | – | – | –
49 | COc1cc2nc(C(=O)c3cccs3)cn2c2ccccc12 | 24 | > 50 | – | – | – | –
50 | COc1nc2nc(C(=O)c3ccccc3)cn2c(C)c1OC | 1000 | 5 | – | – | – | –
51 | CCc1ccc2c(c1)c(OC)c(CC)c1nc(C(=O)c3ccccc3)cn12 | 135 | 20 | – | – | – | –
52 | CCOc1nc2nc(C(=O)c3ccccc3)cn2c2c1CCCCC2 | 4000 | 5 | – | – | – | –
53 | CCSc1nc2nc(C(=O)c3ccccc3)cn2c2c1CCC2 | 1850 | 50 | – | – | – | –
54 | COc1nc2nc(C(=O)c3ccccc3)cn2c(C)c1CC1CC1 | 30 | 10 | – | – | – | –
55 | O=C(Nc1cccc(Cl)c1)c1cn2c(n1)sc1ccccc12 | > 10000 | – | – | – | – | –
56 | CCOc1nc2nc(C(=O)c3ccccc3)cn2c2c1CSCC2 | > 10000 | > 50 | – | – | – | –
57 | CCCc1c(OC)nc2nc(C(=O)c3ccccc3)cn2c1C | 85 | 5 | 5 | 100 | 100 | 200
58 | CSc1nc2nc(C(=O)c3ccccc3)cn2c2c1CCC2 | 35 | 2 | – | – | – | –
59 | CCCc1cc(SC)nc2nc(C(=O)c3ccccc3)cn12 | 89 | 10 | – | – | – | –
60 | COc1nc2nc(C(=O)c3ccccc3)cn2c2c1CCCC2 | 61 | 5 | 5 | 500 | 200 | 100
61 | O=C(OC1CCCCC1)c1cn2c(n1)sc1ccccc12 | 7100 | – | – | – | – | –
62 | O=C(Nc1nccs1)c1cn2c(n1)sc1ccccc12 | > 10 | – | – | – | – | –
63 | CCOC(=O)c1cn2c(n1)sc1cc(CC)ccc12 | 4000 | – | – | – | – | –
64 | CCOC(=O)N1Cc2c(OC)nc3nc(C(=O)c4ccccc4)cn3c2C1 | 10000 | 50 | – | – | – | –
65 | CCCCc1ccc2c(c1)c(OC)cc1nc(C(=O)c3ccccc3)cn12 | 25 | 10 | – | – | – | –
66 | COc1nc2nc(C(=O)c3ccccc3)cn2c2c1CSC2 | 430 | > 50 | – | – | – | –
67 | CC1(C)COC(c2cn3c(n2)sc2ccccc23)=N1 | > 10000 | – | – | – | – | –
68 | C=CCc1c(SC)nc2nc(C(=O)c3ccccc3)cn2c1C | 8 | 5 | – | – | – | –
69 | C=CCc1c(OC)nc2nc(C(=O)c3ccccc3)cn2c1C | 45 | 5 | 10 | – | 100 | 54
